Screens (PubChem BioAssay)
DNMT1 inh: DNMT1 (human) enzyme inhibition; AID 588458; DNMT1 molecular beacon, Hinp1I cleavage, fluorescence; inhibition (reported as % activation of signal), % at 10 µM; 360,000 tested, 0.83% active; in the data active means inhibition above about 50%
LMPTP block: LMPTP (human) inhibition; P24666; 360,000 tested, 0.22% active; recombinant LMPTP-A, OMFP fluorogenic substrate, fluorescence intensity; inhibition, % at 20 µM; AID 651560;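 active means compounds that cut the enzyme signal by at least half of the control window in the single-dose screen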
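material = LMPTP-A | quantity = 0.625 nM enzyme | reagent = OMFP substrate, 400 µM final | buffer or medium = Bis-Tris pH 6.0, DTT, detergent | detection = endpoint fluorescence intensity from OMFP dephosphorylation | dosing = single 20 µM dose | read-out basis = % inhibition relative to no-enzyme and uninhibited control wells | control set = no-enzyme and uninhibited controls | timing = 50 min at room temperature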
STEP block: inhibitors of human striatal-enriched phosphatase STEP; P54829; recombinant STEP, OMFP fluorogenic substrate, fluorescence; inhibition, % at 20 µM; 360,000 tested, 0.25% active;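 active means inhibition at 20 µM, scaled per plate between control wells, above about 37%, limit read from the data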
Target sequence (P54829 whole entry, looked up): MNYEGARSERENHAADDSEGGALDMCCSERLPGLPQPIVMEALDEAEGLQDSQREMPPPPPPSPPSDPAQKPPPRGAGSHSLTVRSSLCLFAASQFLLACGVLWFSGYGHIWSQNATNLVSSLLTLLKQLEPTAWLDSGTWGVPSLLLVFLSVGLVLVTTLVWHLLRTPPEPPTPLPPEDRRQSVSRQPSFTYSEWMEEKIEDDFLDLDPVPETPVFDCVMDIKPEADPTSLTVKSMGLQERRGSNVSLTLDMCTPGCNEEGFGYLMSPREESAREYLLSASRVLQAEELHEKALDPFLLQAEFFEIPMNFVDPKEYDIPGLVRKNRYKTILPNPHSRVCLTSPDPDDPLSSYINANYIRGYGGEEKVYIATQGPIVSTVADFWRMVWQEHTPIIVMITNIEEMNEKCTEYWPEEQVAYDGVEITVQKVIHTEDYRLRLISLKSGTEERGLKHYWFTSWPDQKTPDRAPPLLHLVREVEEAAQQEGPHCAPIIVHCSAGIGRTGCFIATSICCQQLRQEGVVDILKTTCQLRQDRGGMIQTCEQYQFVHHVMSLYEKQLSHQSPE
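System: isolated STEP enzyme; schedule: 20 min enzyme reaction at room temperature, protected from light; medium: Bis-Tris buffer pH 6.0, 2.5 mM DTT, 0.005% Tween 20; signal: fluorescence, 480/540 nm; dosing: single compound dose of 20 µM, 1% DMSO final; also added: OMFP substrate, 25 µM final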
Scp1 inh: blocks human Scp-1 phosphatase activity. Q9GZU7. Recombinant Scp1, phosphopeptide, malachite green phosphate absorbance. inhibition, % at 20 µM. 340,000 tested, 0.88% active;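 active means inhibition above about 50% at 20 µM, limit read from the data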
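assay system = SCP-1 phosphatase catalytic domain, residues 76-261 | buffer or medium = 50 mM Tris acetate pH 5.5, 0.005% Tween-20, 10 mM MgCl2 | incubation = enzyme reaction 45 min at room temperature, colour 5 min, stabilisation 30 min | signal = Phosphate-binding colour reagent, absorbance read at 630 nm | measure = % inhibition at 20 µM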
SUMO1 PPI mod: SUMO1-SIM interaction modulation; P63165; SUMO1 binding to a labelled peptide, TR-FRET, 1 h; inhibition, % at 20 µM; 360,000 tested, 0.33% active; in the data active means inhibition above about 37%
Target sequence (P63165 whole entry, looked up): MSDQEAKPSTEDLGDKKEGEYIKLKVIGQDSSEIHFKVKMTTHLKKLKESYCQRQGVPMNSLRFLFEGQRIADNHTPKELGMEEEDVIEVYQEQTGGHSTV
Each line names hits and unclear results; the compound was inactive in the other large screens. Shown are actives, neighbours in structure and some others; about 1.7% of the full set was active somewhere.

COc1cc(OC)c2c(O)c3c(c(-c4c5c(c(O)c6c(OC)cc(OC)cc46)CO[C@@H](C)[C@H]5O)c2c1)[C@H](O)[C@H](C)OC3	DNMT1 inh 100.3, LMPTP block 51.4, Scp1 inh 55.5
O=C(O)CCN1C(=O)/C(=C2\C(=O)N(Cc3ccccc3Cl)c3ccccc32)SC1=S	DNMT1 inh 88.9, LMPTP block 80.4, STEP block 98.5 (no result: Scp1 inh)
CCOC(=O)N1CCN(c2cc(NCCC(=O)O)c3c4c(onc24)-c2ccccc2C3=O)CC1	DNMT1 inh 67, Scp1 inh 76, SUMO1 PPI mod 44
O=C(NCc1ccccc1OC(F)(F)F)C1CCC(=O)N(Cc2cccc(F)c2)C1 (centres undefined)	none
NN1C(=O)/C(=C\c2ccco2)SC1=S	DNMT1 inh 51.6
O=C1C=C(N(CCO)Cc2ccccc2)c2ccccc2C1=O	DNMT1 inh 77.4
CCOC(=O)N1CCC(N(CCN(C)C)C(=S)Nc2ccccc2OC)CC1	none
O=C(CCNC(=O)c1ccc([N+](=O)[O-])cc1)Nc1ccc(F)cc1	none
CCCCn1c(NC(=O)c2ccccc2Cl)c(C#N)c2nc3ccccc3nc21	DNMT1 inh 76, SUMO1 PPI mod 53
COc1ccc(OC)c(NC(=O)CNC(=O)c2ccc([N+](=O)[O-])cc2)c1	none
Cn1nc(C(C)(C)C)cc1C(=O)N1CCCC(c2cc(C(=O)Nc3ccccc3Cl)no2)C1 (centres undefined)	none (no result: Scp1 inh)
COc1nc(Nc2nc3ccccc3c(=O)[nH]2)nc2ccc(C)cc12	SUMO1 PPI mod 47
CCCCNC(=O)c1nc(C2CCNCC2)oc1-c1cccc(C(F)(F)F)c1	LMPTP block 60 (no result: DNMT1 inh, STEP block, Scp1 inh)
O=C1CC(NS(=O)(=O)c2cccnc2)CN1c1ccc(F)cc1 (centres undefined)	none
COc1ccc(-c2nnc(Nc3ccc(S(=O)(=O)Nc4nccs4)cc3)c3ccccc23)cc1	SUMO1 PPI mod 44
Cc1cc2cc(CNC(=O)c3ccc4c(c3)OCO4)ccc2n1C	LMPTP block 55
Cc1nc(N)nc(N(C)c2ccccc2)c1Br	none
O=C(O)c1cccc(Nc2nc(-c3ccc([N+](=O)[O-])cc3)nc3ccccc23)c1	LMPTP block 52
CCOC(=O)c1c(C)nc2sc3c(c2c1-c1ccc(OC)cc1)NC(c1ccccc1)NC3=O (centres undefined)	SUMO1 PPI mod 47
Cc1n[nH]c(=S)n(NC(=O)/C=C/C(=O)Nn2c(=S)[nH]nc(C)c2=O)c1=O	SUMO1 PPI mod 67.0
CCCCCCC(=O)Nc1nc(C)c(-c2csc(Nc3cc(Cl)ccc3C)n2)s1	SUMO1 PPI mod 87.3
N=c1c(C(=O)NCc2ccco2)cc2c(=O)n3ccccc3nc2n1CC1CCCO1 (centres undefined)	none
CCC/C(C#Cc1ccc(N(C)C)cc1)=C1/c2ccccc2C(=O)N1c1ccccc1	Scp1 inh 57
O=C(NCCCN1CCCC1)c1ccc2c(c1)N(Cc1cccc(Cl)c1)C(=O)c1ccccc1S2(=O)=O	none (no result: Scp1 inh)
CCOc1ccc(C(=S)N2CCCC2)cc1	none
O=C1NC[C@H](CCCCN2CCN(Cc3ccccc3)C(=O)C2=O)N(CC2CCCCC2)C1=O	none (no result: DNMT1 inh, STEP block, Scp1 inh)
CCn1c(SCc2nc3sc(C(=O)O)c(C)c3c(=O)[nH]2)nc2ccccc21	Scp1 inh 65, SUMO1 PPI mod 41
COc1ccccc1NC(=O)CSc1ccc(-c2ccc(-n3cccn3)cc2)nn1	none
CSc1nnc(C)c(=O)n1COC(=O)COc1ccccc1	none
COC(=O)c1cc(=O)nc2sc3ccccc3n12	none
Cc1c(C(=O)NCc2ccc(C(C)C)cc2)sc(=O)n1Cc1cccc(F)c1	none (no result: Scp1 inh)
Cc1cc2nc3c(=O)[nH]c(=O)[nH]c3nc2c([N+](=O)[O-])c1N	DNMT1 inh 110.5, Scp1 inh 72.5, SUMO1 PPI mod 100.0
Cc1ccc(NC(=O)Cn2c(O)c(N=NC(=O)c3cc4ccccc4cc3O)c3ccccc32)cc1	none
CN(Cc1cccc(Cl)c1Cl)C(=O)c1ccccc1SCC(=O)N1CCCC1	none
CC1(C)Cc2nc3sc4c(=O)n(CC(N)=O)cnc4c3cc2CO1	none
CC(=O)c1ccc(OCCCC(=O)OCC(=O)Nc2ccc3[nH]c(=O)[nH]c3c2)cc1	SUMO1 PPI mod 76
O=C(O)CCCCCNc1nc(-c2ccccc2)nc2ccccc12	LMPTP block 58.7
COc1c(NC=O)c2c(c([N+](=O)[O-])c1OC)C(=O)OC2	none
COc1ccc(-c2c(C(C)=O)c(C)nc3sc4c(c23)NC(c2ccccc2)NC4=O)cc1 (centres undefined)	SUMO1 PPI mod 40
COc1cc2c(cc1/C=C/C(=O)O)OC(C)C2 (centres undefined)	none
O=C1C=C(OCCF)CC(c2cccc([N+](=O)[O-])c2)O1 (centres undefined)	none (no result: DNMT1 inh, STEP block, Scp1 inh)
N#C/C(=C\c1ccc(-c2ccc(C(=O)O)cc2)o1)C(=O)Nc1ccc(F)cc1	Scp1 inh 69
COc1ccc(S(=O)(=O)c2c(N)n(Cc3ccco3)c3nc4ccccc4nc23)cc1	DNMT1 inh 98, LMPTP block 49, SUMO1 PPI mod 41
O=c1cc2c(=O)oc3cc(O)c(O)oc3c2c(O)c1O	LMPTP block 61, STEP block 96, Scp1 inh 85
COc1ccc(C(=O)Nc2nnc(CC(=O)N/N=C/c3ccc(O)cc3O)s2)cc1	SUMO1 PPI mod 78.6 (no result: Scp1 inh)
CC(C)(C)[C@H](N)C(=O)N[C@H]1CCC2C3CC=C4C[C@@H](O)CC[C@]4(C)C3CC[C@@]21C (some centres undefined)	SUMO1 PPI mod 40.9
CC1=NN(c2ccccc2)C(=O)/C1=C/c1cccs1	none
COc1ccc(Nc2oc(COc3ccc(Cl)cc3)nc2C#N)cc1	SUMO1 PPI mod 42
CCCCC(=O)Nc1ccc(NC(=O)C2CC2)nc1	SUMO1 PPI mod 57
NS(=O)(=O)c1ccc(N/N=C/c2ccc(O)c(O)c2O)c([N+](=O)[O-])c1	LMPTP block 65.2
Cc1c(C(=O)OCC(C)C)[nH]c2c1C(=O)CC(c1ccco1)C2 (centres undefined)	LMPTP block 69
CCCC(=O)O[C@]1(C(=O)COC(C)=O)CC[C@H]2[C@@H]3C[C@H](F)C4=CC(=O)C=C[C@]4(C)[C@@]3(F)[C@@H](O)C[C@@]21C	none
CCCCCC(=O)NC(NC(=S)NC1CCS(=O)(=O)C1)C(Cl)(Cl)Cl (centres undefined)	SUMO1 PPI mod 58.7
Cc1cc(/C=C2/SC(=S)N(c3cccc(C(F)(F)F)c3)C2=O)c(C)n1-c1cccnc1	DNMT1 inh 50.8
CN(C)c1ccc(C=c2c3ccccc3n3c2cc(-c2ccc(Cl)cc2)[n+]3C)cc1	LMPTP block 52
Cc1ccc(S(=O)(=O)Nc2ccc(S(=O)(=O)NCC3CCCO3)cc2)cc1 (centres undefined)	none
O=C(O)c1cccc2cccc(-c3c4ccc(=O)c(O)c-4oc4c(O)c(O)ccc34)c12	DNMT1 inh 70, LMPTP block 95, STEP block 99, Scp1 inh 104, SUMO1 PPI mod 119
CC(C)(C)NC(=O)c1ccc(NC(=O)c2ccccc2-c2ccccc2C(=O)O)cc1	none
CC1=C(C(=O)N2CCCCCC2)CC(CC(=O)NC2CCCCC2)C(=O)N1Cc1ccc(C(C)(C)C)cc1 (centres undefined)	none (no result: Scp1 inh)
O=C(NC1CC1)C1CCN(S(=O)(=O)c2cc(Cl)ccc2Cl)CC1	none
O=C(Nc1ccc(N2CCN(c3ncccc3C(F)(F)F)CC2)nc1)c1cccs1	none
